In data set [1] the test system is HepG2. Briefly: Cytotoxicity against human HepG2 cells assessed as reduction in cell viability at 5 uM measured after 24 hrs by SRB assay relative to control. It is filed as functional. In short, it runs like this:
(§1)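 HepG2 seeded 8000 cells/well in complete MEM; next day medium replaced with 0.4 % FBS medium containing compound or DMSO control. Viability was read by sulforhodamine B assay after 24 h, with absorbance at 570 nm. Dose-response series used 6.25, 12.5, 25, 50 or 100 μM; newer analogues were tested at a fixed 5 μM. Data are mean ± SD of three independent experiments.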
On the technique in general: Sulforhodamine B stains cellular protein and so reports cell mass.

The test system of data set [2] is HepG2. Briefly: Downregulation of proPCSK9 level in human HepG2 cells by Western blot analysis. It counts as functional, cell-based. In short, it runs like this:
(§2)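 HepG2 cells were treated overnight or for 24 h, alone or with simvastatin 40 μM. Lysates (1 % NP-40, 150 mM NaCl, 50 mM Tris-HCl pH 7.5) were loaded at 25 µg protein on 4–20 % SDS-PAGE. Blots were probed for proPCSK9, mature PCSK9 and LDLR, and densitometry was normalized to β-actin or GAPDH. Mean ± SD of three independent experiments.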
On the technique in general: A western blot detects proteins with antibodies after separation by electrophoresis.

In data set [3] the test system is HepG2. Briefly: Downregulation of mature PCSK9 level in human HepG2 cells by Western blot analysis. It is filed as functional, cell-based. In outline:
as §2

The test system of data set [4] is HepG2. Briefly: Induction of LDLR expression in human HepG2 cells by Western blot analysis. It counts as functional, cell-based. In short, it runs like this: as §2
In data set [5] the test system is HepG2. The experiment in a line: Cytotoxicity against human HepG2 cells assessed as reduction in cell viability at 100 uM measured after 24 hrs by SRB assay. It is filed as functional, cell-based. In outline: as §1
The test system of data set [6] is HepG2. Briefly: Downregulation of PCSK9 mRNA level in human HepG2 cells at 6 to 25 uM by qRT-PCR analysis. It counts as functional, cell-based. As to conditions: dose 6-25 µM. In outline:
(§3)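 Total RNA was taken from treated HepG2 cells for RT-qPCR of PCSK9, FAS and HMG-CoA reductase. Cycling was 50 °C 10 min, 95 °C 2 min, then 40 cycles of 95 °C 5 s and 60 °C 10 s. Relative quantification used ΔΔCt against 18S, corrected for primer efficiency. Mean ± SD of three independent experiments.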

Data set [7] relates to HepG2. The experiment in a line: Downregulation of PCSK9 protein level in human HepG2 cells at 5 uM by Western blot analysis. It counts as functional, cell-based. In outline:
as §2

The nature of data set [8]: Induction of LDLR expression in human HepG2 cells by measuring fold increase by Western blot analysis. It counts as functional. In short, it runs like this: as §2
The subject of data set [9] is HepG2. The experiment in a line: Effect on proPCSK9 expression in human HepG2 cells by Western blot analysis. It is filed as functional, cell-based. In outline:
as §2

Data set [10] relates to HepG2. Briefly: Cytotoxicity against human HepG2 cells assessed as reduction in cell viability at 6 to 100 uM measured after 24 hrs by SRB assay. It counts as functional, cell-based. As to conditions: dose 6-100 µM. In short, it runs like this:
as §1

The subject of data set [11] is HepG2. Briefly: Downregulation of simvastatin induced PCSK9 expression in human HepG2 cells measured after 24 hrs by Western blot analysis. It counts as functional, cell-based. In short, it runs like this: as §2
Data set [12] deals with HepG2. Briefly: Cytotoxicity against human HepG2 cells assessed as reduction in cell viability at 50 to 100 uM measured after 24 hrs by SRB assay. It is filed as functional, cell-based. The conditions noted are these: dose 50-100 µM. In short, it runs like this:
as §1

Data set [13] relates to HepG2. Briefly: Cytotoxicity against human HepG2 cells assessed as reduction in cell viability at 25 uM measured after 24 hrs by SRB assay. It counts as functional, cell-based. In outline:
as §1

Data set [14] relates to HepG2. Briefly: Downregulation of PCSK9 mRNA level in human HepG2 cells at 25 uM by qRT-PCR analysis. It counts as functional, cell-based. In short, it runs like this: as §3
Background: Quantitative PCR measures a nucleic acid by following its amplification.

Data set [15] in a line: Toxicity in C57BL/6 mouse assessed as reduction in ALT plasma level at 40 mg/kg, sc measured after 7 days by ELISA method. It counts as organism-based. The conditions noted are these: in vivo, 168 h, time 7 day. In short, it runs like this:
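Male C57BL/6J mice, 3 months old, dosed subcutaneously at 40 mg/kg daily for seven days in Transcutol. Killed under isoflurane 6 h after the final dose. Retro-orbital blood taken into EDTA and spun at 3000 rpm, 4 °C, 10 min. Plasma ALT measured by ELISA kit. Mean ± SEM, n = 5–6 per group.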

The source made the active and inactive calls. The rule behind the calls is not given here.

Regarding `COc1ccc(Cn2c(C)cc(NC3CCCC3)cc2=O)cc1`, the Activity in the data set on HepG2 [1] was over 95%.

Regarding `Cc1cc(NCc2ccc(C(F)(F)F)cc2)cc(=O)n1CC(C)C`, the Activity with HepG2 [1] was over 95%.

`CCCCCNc1cc(C)n(Cc2cccc(OC)c2OC)c(=O)c1`: the Activity in the data set with HepG2 [1] was over 95%.

Turning to `CCCCCNc1cc(C)n(Cc2ccc(OC)cc2)c(=O)c1`, the result in the data set with HepG2 [2] and with HepG2 [3] was Active. In addition, the result in the data set with HepG2 [4] was inactive.

Turning to `CCCCCn1c(C)cc(NCc2ccccc2)cc1=O`, the Activity in the data set with HepG2 [1] was over 95%.

With `CCCCCNc1cc(C)n(CCCCC)c(=O)c1`, the outcome in the data set on HepG2 [5], with HepG2 [6] and in the data set with HepG2 [7] was Active.

Take `Cc1cc(NCc2ccc(CCC(C)C)cc2)cc(=O)n1Cc1ccc(CCC(C)C)cc1`: the Activity with HepG2 [1] was over 95%. For the same compound, the “fold change (FC)” value in data set [8] was 3. For the same compound, in the data set with HepG2 [9], the result was inactive.

Take `Cc1cc(NCc2ccc(Cl)cc2)cc(=O)n1CCC(C)C`: the Activity with HepG2 [1] is over 95%.

On to `CCCCCNc1cc(C)n(Cc2ccc(C(F)(F)F)cc2)c(=O)c1`, for which, in the data set on HepG2 [1], the Activity is over 95%.

`COc1ccc(CNc2cc(C)n(Cc3ccc(OC)cc3)c(=O)c2)cc1`: the Activity in the data set on HepG2 [1] is on record as over 95%.

With `Cc1cc(NC2CCCC2)cc(=O)n1Cc1ccc(C(F)(F)F)cc1`, the Activity with HepG2 [1] is over 95%.

For `COc1cccc(CNc2cc(C)n(Cc3cccc(OC)c3OC)c(=O)c2)c1OC`, the Activity in the data set with HepG2 [1] is reported as over 95%.

For the compound `Cc1cc(NCc2ccccc2)cc(=O)n1CCC(C)C`, the Activity in the data set with HepG2 [1] is over 95%.

For the compound `Cc1cc(NCCC(C)C)cc(=O)n1Cc1ccccc1`, the Activity in the data set on HepG2 [1] was over 95%.

As to `Cc1cc(NCc2ccc(Cl)cc2)cc(=O)n1Cc1ccc(Cl)cc1`, the Activity with HepG2 [1] is on record as over 95%.

As for `CCCCCn1c(C)cc(NCc2ccc(Cl)cc2)cc1=O`, the outcome in the data set on HepG2 [10] was inactive. Further, the outcome in the data set on HepG2 [6] and in the data set with HepG2 [7] was Active.

With `CCC(C)(C)C(=O)O[C@H]1C[C@@H](C)C=C2C=C[C@H](C)[C@H](CC[C@@H]3C[C@@H](O)CC(=O)O3)[C@H]21`, the outcome in the data set with HepG2 [11] was inactive.

In the case of `Cc1cc(NCCc2ccccc2)cc(=O)n1Cc1ccc(Cl)cc1`, the result in the data set with HepG2 [12] and in the data set on HepG2 [14] was Active. In addition, the result in the data set on HepG2 [13] was inactive.

In the case of `CCCCCN(C(C)=O)c1cc(C)n(Cc2ccc(C(F)(F)F)cc2)c(=O)c1`, the Activity with HepG2 [1] was over 95%.

As to `Cc1cc(C(=O)C2=C(O)C(=O)N(CCCN3CCOCC3)C2c2ccncc2)ccc1OCc1ccccc1` (centres undefined), the Activity result in [15] is “Non-Toxic”.

Take `CCCCCn1c(C)cc(NCc2ccc(C(F)(F)F)cc2)cc1=O`: the Activity in the data set on HepG2 [1] is over 95%.

For the compound `CCCCCNc1cc(C)n(Cc2ccccc2)c(=O)c1`, in the data set with HepG2 [1], the Activity was over 95%.

Take `COc1ccc(CNc2cc(C)n(Cc3ccc(OC)c(OC)c3)c(=O)c2)cc1OC`: the Activity with HepG2 [1] was over 95%.

Take `CC(=O)N(Cc1ccc(C(F)(F)F)cc1)c1cc(C)n(Cc2ccc(C(F)(F)F)cc2)c(=O)c1`: the Activity in the data set on HepG2 [1] is on record as over 95%.
